Assay results taken from ChEMBL document CHEMBL5715953, “A Potent, Selective, and Cell-Active Inhibitor of Human Type I Protein Arginine Methyltransferases” (ACS Chem Biol, 2016).
Calls of active or inactive are those of the source. The calls are words filed in the database; no cut-off is given here.

Columns and labels:
[1] = molecular target: T1, Protein arginine N-methyltransferase 6 (Homo sapiens, UniProt Q96LA8); assay: Binding affinity to human PRMT6 assessed as inhibition constant using (3H) methylated biotin labelled peptide as substrate in presence of 3H-SAM by scintillation proximity assay
Summary of the method: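 Scintillation proximity assay with 3H-SAM as methyl donor, topped up with unlabelled SAM when needed. The methylated biotinylated peptide was captured on streptavidin/scintillant-coated plates and counted as cpm. IC50 came from compound titration at Km concentrations of both peptide substrate and SAM, in triplicate, reported as mean ± SD. Ki was calculated from IC50.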
Target sequence in this assay (Q96LA8 whole entry): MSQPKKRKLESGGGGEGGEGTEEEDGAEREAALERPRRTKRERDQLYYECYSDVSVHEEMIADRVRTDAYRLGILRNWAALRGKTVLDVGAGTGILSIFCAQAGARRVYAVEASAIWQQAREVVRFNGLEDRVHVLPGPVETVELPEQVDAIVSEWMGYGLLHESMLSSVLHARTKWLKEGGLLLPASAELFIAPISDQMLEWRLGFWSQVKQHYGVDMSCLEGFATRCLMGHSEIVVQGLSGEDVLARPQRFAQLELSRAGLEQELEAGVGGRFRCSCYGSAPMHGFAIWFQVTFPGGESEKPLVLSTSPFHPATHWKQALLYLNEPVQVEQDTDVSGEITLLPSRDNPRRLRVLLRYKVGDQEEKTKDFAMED

[2] = molecular target: T2, Protein arginine N-methyltransferase 8 (Homo sapiens, UniProt Q9NR22); assay: Inhibition of human PRMT8 using (3H) methylated biotin labelled peptide as substrate in presence of 3H-SAM by scintillation proximity assay
Summary of the method: (§1)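 Scintillation proximity assay: 3H-SAM as methyl donor, with non-tritiated SAM added when needed. The 3H-methylated biotinylated peptide is captured on streptavidin/scintillant-coated plates and read as counts per minute. IC50 comes from compound titration under balanced conditions, with substrate and cofactor at their Km values. Run in triplicate, mean ± SD. Ki is derived from IC50. A lower enzyme level (5 nM) is used for some potent compounds.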

[3] = molecular target: T3, Protein arginine N-methyltransferase 3 (Homo sapiens, UniProt O60678); assay: Inhibition of human PRMT3 using (3H) methylated biotin labelled peptide as substrate in presence of 3H-SAM by scintillation proximity assay
[4] = molecular target: T4, Histone-arginine methyltransferase CARM1 (Homo sapiens, UniProt Q86X55); assay: Binding affinity to human PRMT4 assessed as inhibition constant using (3H) methylated biotin labelled peptide as substrate in presence of 3H-SAM by scintillation proximity assay
T4 sequence (Q86X55 whole entry): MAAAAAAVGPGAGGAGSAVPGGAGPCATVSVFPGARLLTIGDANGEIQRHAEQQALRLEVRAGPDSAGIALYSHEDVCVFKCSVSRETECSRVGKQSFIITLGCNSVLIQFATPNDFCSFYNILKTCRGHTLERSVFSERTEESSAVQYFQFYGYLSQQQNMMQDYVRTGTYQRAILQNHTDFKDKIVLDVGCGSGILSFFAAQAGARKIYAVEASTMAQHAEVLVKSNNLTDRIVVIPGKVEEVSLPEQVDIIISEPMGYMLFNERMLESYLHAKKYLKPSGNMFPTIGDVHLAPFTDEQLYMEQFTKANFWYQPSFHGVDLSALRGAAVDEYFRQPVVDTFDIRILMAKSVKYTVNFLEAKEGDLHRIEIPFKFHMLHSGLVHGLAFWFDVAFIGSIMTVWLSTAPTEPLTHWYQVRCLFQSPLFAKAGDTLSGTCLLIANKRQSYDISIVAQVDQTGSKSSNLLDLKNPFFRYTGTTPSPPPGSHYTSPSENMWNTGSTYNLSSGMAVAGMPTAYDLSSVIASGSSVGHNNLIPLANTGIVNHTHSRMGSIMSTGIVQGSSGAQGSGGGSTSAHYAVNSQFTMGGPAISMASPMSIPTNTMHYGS

[5] = molecular target: T4, Histone-arginine methyltransferase CARM1; assay: (§2) Inhibition of human PRMT4 using (3H) methylated biotin labelled peptide as substrate in presence of 3H-SAM by scintillation proximity assay
Summary of the method: as §1, with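 “IC50.” for “IC50. A lower enzyme level (5 nM) is used for some potent compounds.”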

[6] = molecular target: T5, Protein arginine N-methyltransferase 1 (Homo sapiens, UniProt Q99873); assay: Inhibition of human PRMT1 using (3H) methylated biotin labelled peptide as substrate in presence of 3H-SAM by scintillation proximity assay
[7] = molecular target: T5, Protein arginine N-methyltransferase 1; assay: Binding affinity to human PRMT1 assessed as inhibition constant using (3H) methylated biotin labelled peptide as substrate in presence of 3H-SAM by scintillation proximity assay
Target sequence in this assay (Q99873 whole entry): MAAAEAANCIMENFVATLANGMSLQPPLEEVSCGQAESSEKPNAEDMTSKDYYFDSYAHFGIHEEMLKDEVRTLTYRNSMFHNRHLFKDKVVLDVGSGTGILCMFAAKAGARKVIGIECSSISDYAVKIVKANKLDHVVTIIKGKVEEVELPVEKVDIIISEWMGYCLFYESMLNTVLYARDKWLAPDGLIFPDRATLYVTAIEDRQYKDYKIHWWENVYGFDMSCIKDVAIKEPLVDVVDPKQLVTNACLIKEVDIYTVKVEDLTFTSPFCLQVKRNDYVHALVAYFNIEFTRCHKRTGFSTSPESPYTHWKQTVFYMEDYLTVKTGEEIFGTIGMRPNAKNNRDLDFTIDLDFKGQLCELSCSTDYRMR

[8] = molecular target: Protein arginine N-methyltransferase 5 (Homo sapiens) (UniProt O14744); assay: Inhibition of human PRMT5 using (3H) methylated biotin labelled peptide as substrate in presence of 3H-SAM by scintillation proximity assay; summary of the method: as §1
Sequence of Protein arginine N-methyltransferase 5 (Homo sapiens) (O14744 whole entry): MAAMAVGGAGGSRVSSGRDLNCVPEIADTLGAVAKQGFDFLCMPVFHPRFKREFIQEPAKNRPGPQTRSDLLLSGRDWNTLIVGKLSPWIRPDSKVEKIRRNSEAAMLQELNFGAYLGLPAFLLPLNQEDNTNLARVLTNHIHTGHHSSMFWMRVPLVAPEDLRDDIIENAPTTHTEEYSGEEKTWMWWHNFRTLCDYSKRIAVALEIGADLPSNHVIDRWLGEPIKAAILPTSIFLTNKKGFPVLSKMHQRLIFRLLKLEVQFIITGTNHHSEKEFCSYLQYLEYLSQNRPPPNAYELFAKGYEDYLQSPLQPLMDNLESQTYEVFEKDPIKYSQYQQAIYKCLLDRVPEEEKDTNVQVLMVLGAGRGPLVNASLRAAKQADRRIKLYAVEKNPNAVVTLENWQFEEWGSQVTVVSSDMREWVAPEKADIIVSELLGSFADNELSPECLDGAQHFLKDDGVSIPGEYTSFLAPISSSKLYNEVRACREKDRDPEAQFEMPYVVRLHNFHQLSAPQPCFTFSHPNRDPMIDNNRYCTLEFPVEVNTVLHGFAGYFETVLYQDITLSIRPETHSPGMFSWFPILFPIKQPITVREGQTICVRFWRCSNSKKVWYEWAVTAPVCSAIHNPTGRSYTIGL

[9] = molecular target: T6, Protein arginine N-methyltransferase 7 (Homo sapiens) (UniProt Q9NVM4); assay: Inhibition of human PRMT7 using (3H) methylated biotin labelled peptide as substrate in presence of 3H-SAM by scintillation proximity assay; summary of the method: as §1
T6 sequence (whole entry): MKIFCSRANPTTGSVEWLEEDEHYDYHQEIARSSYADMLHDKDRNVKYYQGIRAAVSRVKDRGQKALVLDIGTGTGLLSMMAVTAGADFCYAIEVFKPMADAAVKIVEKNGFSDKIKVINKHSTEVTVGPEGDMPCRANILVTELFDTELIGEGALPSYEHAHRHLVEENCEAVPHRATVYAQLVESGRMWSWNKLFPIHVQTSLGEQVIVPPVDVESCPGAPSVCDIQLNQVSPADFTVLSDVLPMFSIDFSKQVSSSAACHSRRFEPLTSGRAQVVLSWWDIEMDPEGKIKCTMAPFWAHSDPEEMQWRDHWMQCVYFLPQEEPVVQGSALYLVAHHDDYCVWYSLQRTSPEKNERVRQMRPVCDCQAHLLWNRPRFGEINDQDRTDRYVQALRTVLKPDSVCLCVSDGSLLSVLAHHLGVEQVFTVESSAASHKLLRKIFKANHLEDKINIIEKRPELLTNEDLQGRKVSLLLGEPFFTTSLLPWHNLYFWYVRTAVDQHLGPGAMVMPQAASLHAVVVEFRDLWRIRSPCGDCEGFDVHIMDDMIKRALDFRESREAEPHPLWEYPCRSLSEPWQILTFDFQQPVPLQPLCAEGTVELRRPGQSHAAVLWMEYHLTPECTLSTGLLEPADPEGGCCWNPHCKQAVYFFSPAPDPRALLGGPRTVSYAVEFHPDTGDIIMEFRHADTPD

[10] = molecular target: T7, Protein arginine N-methyltransferase 9 (Homo sapiens) (UniProt Q6P2P2); assay: Inhibition of human PRMT9 using (3H) methylated biotin labelled peptide as substrate in presence of 3H-SAM by scintillation proximity assay; summary of the method: as §1
T7 sequence (whole entry): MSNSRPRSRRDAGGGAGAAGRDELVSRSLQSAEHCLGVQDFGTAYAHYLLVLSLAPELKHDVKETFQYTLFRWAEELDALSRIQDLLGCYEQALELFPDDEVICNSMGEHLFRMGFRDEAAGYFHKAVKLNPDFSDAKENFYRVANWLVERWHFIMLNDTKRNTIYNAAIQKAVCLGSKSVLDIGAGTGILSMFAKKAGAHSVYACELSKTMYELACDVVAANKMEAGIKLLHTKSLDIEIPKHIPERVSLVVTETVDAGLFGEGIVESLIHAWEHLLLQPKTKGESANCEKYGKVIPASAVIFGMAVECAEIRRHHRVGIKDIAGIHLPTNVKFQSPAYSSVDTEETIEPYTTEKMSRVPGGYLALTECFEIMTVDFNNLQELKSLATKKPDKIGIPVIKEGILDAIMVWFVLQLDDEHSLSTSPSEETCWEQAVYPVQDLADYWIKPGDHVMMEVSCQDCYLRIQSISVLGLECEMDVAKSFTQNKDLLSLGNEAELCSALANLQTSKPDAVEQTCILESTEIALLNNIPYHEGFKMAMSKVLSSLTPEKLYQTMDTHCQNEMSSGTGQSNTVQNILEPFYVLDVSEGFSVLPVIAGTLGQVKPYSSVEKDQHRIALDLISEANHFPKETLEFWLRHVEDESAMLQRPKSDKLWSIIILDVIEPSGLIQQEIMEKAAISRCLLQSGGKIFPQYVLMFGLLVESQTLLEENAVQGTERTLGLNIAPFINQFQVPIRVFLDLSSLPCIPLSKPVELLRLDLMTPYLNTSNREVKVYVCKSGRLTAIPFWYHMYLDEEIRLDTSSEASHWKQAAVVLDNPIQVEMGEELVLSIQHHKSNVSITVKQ

[11] = molecular target: T3, Protein arginine N-methyltransferase 3; assay: Binding affinity to human PRMT3 assessed as inhibition constant using (3H) methylated biotin labelled peptide as substrate in presence of 3H-SAM by scintillation proximity assay
Target sequence in this assay (O60678 whole entry): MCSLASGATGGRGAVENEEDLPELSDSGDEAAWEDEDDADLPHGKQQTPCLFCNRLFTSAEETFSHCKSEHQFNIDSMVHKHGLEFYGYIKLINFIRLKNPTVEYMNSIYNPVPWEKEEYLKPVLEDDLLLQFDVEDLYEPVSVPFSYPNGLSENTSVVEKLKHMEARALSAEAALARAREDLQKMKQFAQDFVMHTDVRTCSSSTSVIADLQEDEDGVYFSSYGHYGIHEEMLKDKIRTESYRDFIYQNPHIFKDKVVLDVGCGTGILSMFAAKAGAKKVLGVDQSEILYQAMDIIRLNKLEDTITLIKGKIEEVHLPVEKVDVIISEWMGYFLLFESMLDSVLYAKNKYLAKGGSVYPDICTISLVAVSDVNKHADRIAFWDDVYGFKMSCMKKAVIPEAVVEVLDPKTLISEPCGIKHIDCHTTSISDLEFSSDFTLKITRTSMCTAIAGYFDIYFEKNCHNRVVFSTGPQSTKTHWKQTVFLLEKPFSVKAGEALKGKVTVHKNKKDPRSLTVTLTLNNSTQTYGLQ

[12] = molecular target: T2, Protein arginine N-methyltransferase 8; assay: Binding affinity to human PRMT8 assessed as inhibition constant using (3H) methylated biotin labelled peptide as substrate in presence of 3H-SAM by scintillation proximity assay; summary of the method: as §1
Target sequence in this assay (Q9NR22 whole entry): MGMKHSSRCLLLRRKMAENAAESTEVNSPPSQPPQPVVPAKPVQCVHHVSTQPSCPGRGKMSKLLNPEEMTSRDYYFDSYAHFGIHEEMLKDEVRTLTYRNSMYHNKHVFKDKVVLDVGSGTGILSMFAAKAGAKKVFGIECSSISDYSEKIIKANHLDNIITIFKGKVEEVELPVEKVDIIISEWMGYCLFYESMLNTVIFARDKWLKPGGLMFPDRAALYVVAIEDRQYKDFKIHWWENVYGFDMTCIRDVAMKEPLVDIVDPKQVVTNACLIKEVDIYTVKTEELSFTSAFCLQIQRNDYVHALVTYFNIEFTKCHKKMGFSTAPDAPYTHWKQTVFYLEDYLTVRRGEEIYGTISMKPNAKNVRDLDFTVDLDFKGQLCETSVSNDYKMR

[13] = molecular target: T1, Protein arginine N-methyltransferase 6; assay: Inhibition of human PRMT6 using (3H) methylated biotin labelled peptide as substrate in presence of 3H-SAM by scintillation proximity assay
HFF = assay: Cytotoxicity in human HFF cells assessed as cell confluency at <=1 uM incubated for 96 hrs by phase contrast cell imaging analysis; format: toxicity, cell-based
[14] = molecular target: Polycomb protein EED (Homo sapiens) (UniProt O75530)
Sequence of Polycomb protein EED (Homo sapiens) (O75530 2-441 limits assumed): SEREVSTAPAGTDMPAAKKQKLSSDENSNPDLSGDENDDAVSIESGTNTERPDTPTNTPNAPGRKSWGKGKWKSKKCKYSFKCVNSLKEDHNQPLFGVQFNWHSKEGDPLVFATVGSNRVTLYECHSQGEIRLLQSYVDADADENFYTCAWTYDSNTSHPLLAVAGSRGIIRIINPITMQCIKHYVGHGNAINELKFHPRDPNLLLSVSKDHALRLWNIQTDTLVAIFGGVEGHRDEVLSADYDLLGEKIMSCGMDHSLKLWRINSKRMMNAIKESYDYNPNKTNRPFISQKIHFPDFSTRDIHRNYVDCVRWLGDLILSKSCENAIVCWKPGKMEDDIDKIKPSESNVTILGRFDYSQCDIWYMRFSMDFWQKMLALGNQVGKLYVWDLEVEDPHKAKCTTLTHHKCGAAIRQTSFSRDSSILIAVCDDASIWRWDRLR

[15] = molecular target: T2, Protein arginine N-methyltransferase 8; assay: Inhibition of human PRMT8 assessed as inhibition constant using peptide as substrate
Target sequence in this assay (Q9NR22 whole entry): as the sequence (Q9NR22 whole entry) above

[16] = molecular target: T1, Protein arginine N-methyltransferase 6; assay: Inhibition of human PRMT6 using (3H) methylated biotin labelled peptide as substrate incubated for 30 mins in presence of 3H-SAM by scintillation proximity assay
Target sequence in this assay (Q96LA8 whole entry): as the sequence (Q96LA8 whole entry) above

Peregrin (Homo sapiens) = Peregrin (Homo sapiens) (UniProt P55201)
[17] = molecular target: E3 ubiquitin-protein ligase UHRF1 (Homo sapiens) (UniProt Q96T88)
[18] = molecular target: Tudor domain-containing protein 3 (Homo sapiens) (UniProt Q9H7E2)
Sequence of Tudor domain-containing protein 3 (Homo sapiens) (Q9H7E2 whole entry, the tested form may be a part): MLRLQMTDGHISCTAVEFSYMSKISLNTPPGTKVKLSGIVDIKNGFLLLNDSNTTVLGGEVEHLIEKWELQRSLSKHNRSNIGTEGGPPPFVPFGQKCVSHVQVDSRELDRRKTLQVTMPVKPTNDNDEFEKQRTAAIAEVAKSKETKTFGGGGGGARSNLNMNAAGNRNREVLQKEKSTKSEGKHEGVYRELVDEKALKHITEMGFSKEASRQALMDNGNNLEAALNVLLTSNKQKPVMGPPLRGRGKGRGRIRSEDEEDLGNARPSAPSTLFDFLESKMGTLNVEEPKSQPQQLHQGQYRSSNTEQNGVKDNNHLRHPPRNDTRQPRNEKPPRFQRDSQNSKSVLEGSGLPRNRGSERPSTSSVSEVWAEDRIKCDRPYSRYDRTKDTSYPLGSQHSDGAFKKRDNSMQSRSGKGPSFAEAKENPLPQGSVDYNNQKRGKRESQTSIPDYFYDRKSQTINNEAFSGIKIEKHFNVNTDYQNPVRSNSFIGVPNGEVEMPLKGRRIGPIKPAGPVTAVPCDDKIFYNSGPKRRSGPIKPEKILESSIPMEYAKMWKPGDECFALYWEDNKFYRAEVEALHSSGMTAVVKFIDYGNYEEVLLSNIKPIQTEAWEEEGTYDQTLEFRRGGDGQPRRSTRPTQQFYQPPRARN

[19] = molecular target: Growth/differentiation factor 2 (Homo sapiens) (UniProt Q9UK05)
Sequence of Growth/differentiation factor 2 (Homo sapiens) (Q9UK05 whole entry, the tested form may be a part): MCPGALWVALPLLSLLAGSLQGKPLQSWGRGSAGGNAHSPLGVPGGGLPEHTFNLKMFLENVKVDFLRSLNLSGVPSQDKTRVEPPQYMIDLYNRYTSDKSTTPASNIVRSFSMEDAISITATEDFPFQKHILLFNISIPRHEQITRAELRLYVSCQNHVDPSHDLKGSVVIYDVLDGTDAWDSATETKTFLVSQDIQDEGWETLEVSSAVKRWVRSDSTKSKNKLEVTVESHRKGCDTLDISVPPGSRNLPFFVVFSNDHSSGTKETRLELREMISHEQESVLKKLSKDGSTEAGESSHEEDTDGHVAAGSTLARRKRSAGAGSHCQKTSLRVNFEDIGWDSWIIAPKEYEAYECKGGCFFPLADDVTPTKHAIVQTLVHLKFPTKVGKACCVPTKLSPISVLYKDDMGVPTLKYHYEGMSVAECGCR

[20] = molecular target: Staphylococcal nuclease domain-containing protein 1 (Homo sapiens) (UniProt Q7KZF4)
MCF7 = assay: Antiproliferative activity against human MCF7 cells assessed as decrease in cell number at 0.1 uM incubated for 10 days by vybrant dye cycle green/ Enzo-nuclear-ID red staining based live cell imaging analysis relative to control; format: functional; design: scale not given: the % may be the effect or the level left; conditions: time 10 day
[21] = molecular target: T1, Protein arginine N-methyltransferase 6; assay: Inhibition of human PRMT6 assessed as inhibition constant using peptide as substrate
Target sequence in this assay (Q96LA8 whole entry): as the sequence (Q96LA8 whole entry) above

[22] = molecular target: T1, Protein arginine N-methyltransferase 6; assay: Inhibition of human PRMT6 assessed as inhibition constant in presence of cofactor SAM
Target sequence in this assay (Q96LA8 whole entry): as above

HEK293 [23] = conditions: Homo sapiens, dose 1000.0 nM, time 20.0 hrs
[24] = molecular target: T4, Histone-arginine methyltransferase CARM1; assay: Inhibition of human PRMT4 assessed as inhibition constant using peptide as substrate
[25] = molecular target: T4, Histone-arginine methyltransferase CARM1; assay: Inhibition of human PRMT4 assessed as inhibition constant in presence of cofactor SAM
[26] = molecular target: WD repeat-containing protein 5 (Homo sapiens) (UniProt P61964)
HEK293 [27] = assay: Cytotoxicity in human HEK293 cells assessed as inhibition of cell growth at 1 uM incubated for 4 days by phase contrast cell imaging analysis; format: toxicity, cell-based; conditions: hek293, 96 h, time 4 day
HEK293 [28] = conditions: Homo sapiens, dose 333.0 nM, time 20.0 hrs
[29] = molecular target: RNA-binding protein FXR1 (Homo sapiens) (UniProt P51114)
Sequence of RNA-binding protein FXR1 (Homo sapiens) (P51114 whole entry): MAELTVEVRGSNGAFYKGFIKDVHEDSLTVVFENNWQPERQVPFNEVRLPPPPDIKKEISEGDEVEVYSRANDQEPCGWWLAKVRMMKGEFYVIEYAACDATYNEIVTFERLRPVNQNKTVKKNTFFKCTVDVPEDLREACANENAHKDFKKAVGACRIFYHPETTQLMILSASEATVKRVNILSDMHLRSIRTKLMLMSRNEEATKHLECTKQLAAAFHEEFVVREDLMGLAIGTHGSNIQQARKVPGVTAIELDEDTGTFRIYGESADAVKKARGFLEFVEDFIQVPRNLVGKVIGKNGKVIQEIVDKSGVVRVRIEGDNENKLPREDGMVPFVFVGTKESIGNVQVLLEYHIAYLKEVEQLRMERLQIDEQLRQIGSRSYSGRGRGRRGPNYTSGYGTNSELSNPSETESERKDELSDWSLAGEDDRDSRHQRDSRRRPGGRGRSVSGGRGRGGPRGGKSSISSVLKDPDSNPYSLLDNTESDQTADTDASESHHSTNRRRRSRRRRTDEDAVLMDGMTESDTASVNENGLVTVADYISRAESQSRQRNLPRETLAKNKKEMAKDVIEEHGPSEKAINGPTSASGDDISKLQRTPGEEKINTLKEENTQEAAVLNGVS

[30] = molecular target: T2, Protein arginine N-methyltransferase 8; assay: Inhibition of human PRMT8 assessed as inhibition constant in presence of cofactor SAM
Target sequence in this assay (Q9NR22 whole entry): as the sequence (Q9NR22 whole entry) above

[31] = molecular target: AT-rich interactive domain-containing protein 4A (Homo sapiens) (UniProt P29374)
[32] = molecular target: T8, Histone-arginine methyltransferase CARM1 (Homo sapiens) (UniProt Q86X55); assay: as §2
T8 sequence (whole entry): T4 sequence (Q86X55 whole entry)
Summary of the method: as §1, with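 “IC50.” for “IC50. A lower enzyme level (5 nM) is used for some potent compounds.”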

[33] = molecular target: T5, Protein arginine N-methyltransferase 1; assay: Inhibition of PRMT1 in human MCF7 cells assessed as decrease in H4R3me2a level incubated for 48 hrs by Western blotting analysis; format: cell-based
Target sequence in this assay (Q99873 whole entry, looked up): as the sequence (Q99873 whole entry) above

Structure (SMILES): CN(CCN)Cc1n[nH]nc1-c1cccc(C(F)(F)F)c1
- Ki [1]: 110 nM
- IC50 [2]: 3000 nM
- IC50 [3]: > 100000 nM
- Ki [4]: > 37500 nM
- IC50 [5]: > 75000 nM
- IC50 [6]: > 20000 nM
- Ki [7]: > 10000 nM
- inhibition [8]: inactive
- inhibition [9]: inactive
- inhibition [10]: inactive
- Ki [11]: > 50000 nM
- Ki [12]: 1500 nM
- IC50 [13]: 230 nM

Structure (SMILES): CC(C)Oc1ccc(-c2c[nH]cc2CN(C)CCN)cc1
- Activity (HFF): Non-Toxic
- deltaTm [14]: inactive
- IC50 [15]: Not Active
- IC50 [2]: 5 nM
- IC50 [16]: Not Active
- ΔTm (Peregrin (Homo sapiens)): -0.3 °C
- Ki [4]: 23 nM
- ΔTm [17]: -1.5 °C
- deltaTm [18]: inactive
- ΔTm [19]: -3 °C
- IC50 [5]: 83 nM
- deltaTm [20]: inactive
- Activity (MCF7): 30%
- IC50 [21]: Not Active
- IC50 [22]: Not Active
- inhibition (HEK293 [23]): Active
- IC50 [24]: Not Active
- IC50 [25]: Not Active
- ΔTm [26]: -1.3 °C
- Activity (HEK293 [27]): Toxic
- Ki [12]: 1.3 nM
- inhibition (HEK293 [28]): Active
- deltaTm [29]: inactive
- IC50 [30]: Not Active
- deltaTm [31]: inactive

Structure (SMILES): CC(C)Oc1ccc(-c2c[nH]cc2CN(C)CCO)cc1
- inhibition [2]: inactive
- inhibition [3]: inactive
- inhibition [32]: inactive
- inhibition [6]: inactive
- inhibition [33]: inactive
- inhibition [8]: inactive
- inhibition [9]: inactive
- inhibition [10]: inactive
- inhibition [13]: inactive

Structure (SMILES): CC(C)Oc1ccc(-c2c[nH]cc2C(=O)N(C)CCN)cc1
- inhibition [2]: inactive
- inhibition [3]: inactive
- inhibition [32]: inactive
- inhibition [6]: inactive
- inhibition [33]: inactive
- inhibition [8]: inactive
- inhibition [9]: inactive
- inhibition [10]: inactive
- inhibition [13]: inactive

Structure (SMILES): CN(CCN)Cc1c[nH]cc1-c1cccc(C(F)(F)F)c1
- Ki [1]: 3 nM
- IC50 [2]: 42 nM
- inhibition [8]: inactive
- inhibition [9]: inactive
- inhibition [10]: inactive
- Ki [12]: 17 nM
- IC50 [13]: 9 nM

Structure (SMILES): CC(C)Oc1ccc(-c2c[nH]cc2CN(C)CC(N)=O)cc1
- inhibition [2]: inactive
- inhibition [3]: inactive
- inhibition [32]: inactive
- inhibition [6]: inactive
- inhibition [33]: inactive
- inhibition [8]: inactive
- inhibition [9]: inactive
- inhibition [10]: inactive
- inhibition [13]: inactive
